Measured values taken from ChEMBL document CHEMBL1151962, “Identification of N,1,4,4-tetramethyl-8-{[4-(4-methylpiperazin-1-yl)phenyl]amino}-4,5-dihydro-1H-pyrazolo[4,3-h]quinazoline-3-carboxamide (PHA-848125), a potent, orally available cyclin dependent kinase inhibitor” (J Med Chem, 2009).
In brackets after ≈: the same amount, converted by molar mass.

Columns and labels:
[1] = target: Serine/threonine-protein kinase PLK1 (Homo sapiens, UniProt P53350); assay: Inhibition of PLK1
[2] = Inhibition of SULU1
Insulin receptor = Insulin receptor (Homo sapiens, UniProt P06213); assay: Inhibition of IR
[3] = target: MAP kinase-activated protein kinase 2 (Homo sapiens, UniProt P49137); assay: Inhibition of MAPKAPK2
A2780 [4] = assay: Antitumor activity against human A2780 cells xenografted in nude mouse assessed as tumor growth inhibition at 30 mg/kg, po BID for 10 consecutive days; format: functional; design: scale not given: the % may be the effect or the level left
Method in brief: (§1)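 A2780 human ovarian xenografts were grown in nude mice. Compound was given orally at 20, 30 or 40 mg/kg twice daily for 10 consecutive days. The read-out was tumor growth inhibition.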

[5] = target: Mitogen-activated protein kinase 11 (Homo sapiens, UniProt Q15759); assay: Inhibition of P38beta
[6] = target: Inhibitor of nuclear factor kappa-B kinase subunit epsilon (Homo sapiens, UniProt Q14164); assay: Inhibition of IKKi
[7] = target: Inhibitor of nuclear factor kappa-B kinase subunit beta (Homo sapiens, UniProt O14920); assay: Inhibition of IKK2
[8] = Inhibition of PDGFR
[9] = target: Fibroblast growth factor receptor 1 (Homo sapiens, UniProt P11362); assay: Inhibition of FGFR1
A2780 [10] = assay: Effect on cell cycle progression in human A2780 cells assessed as increase in accumulation at […] phase at 1 uM after 24 hrs by flow cytometry; format: functional
Method in brief: (§2)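 A2780 cells (ECACC) were seeded at 25 000 cells/cm² in RPMI 1640 pH 7.4 with 10% FBS, 2 mM L-glutamine and penicillin-streptomycin, at 37 °C and 5% CO2. After 24 h, cells were exposed to 1 μM compound for 24 h. Floating and trypsin/EDTA-detached cells were pooled and PBS-washed. Samples were split for flow cytometry and BrdU incorporation. Results are expressed versus untreated control cells.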

[11] = target: Cyclin-dependent kinase 1/cyclin B1 (Homo sapiens, UniProt P06493); assay: Inhibition of CDK1/Cyclin B
Method in brief: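 Biochemical kinase-panel assay against the CDK1/cyclin B complex; IC50 in μM, reported as the mean of two or more experiments.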

[12] = target: Vascular endothelial growth factor receptor 2 (Homo sapiens, UniProt P35968); assay: Inhibition of VEGFR2
[13] = target: Serine/threonine-protein kinase PAK 4 (Homo sapiens, UniProt O96013); assay: Inhibition of PAK4
[14] = target: Cell division cycle 7-related protein kinase (Homo sapiens, UniProt O00311); assay: Inhibition of CDC7
[15] = target: Tyrosine-protein kinase Lyn (Homo sapiens, UniProt P07948); assay: Inhibition of LYN
[16] = target: Protein kinase C beta type (Homo sapiens, UniProt P05771); assay: Inhibition of PKCbeta
[17] = target: Mitogen-activated protein kinase 14 (Homo sapiens, UniProt Q16539); assay: Inhibition of P38alpha
Aurora kinase A = target: T1, Aurora kinase A (Homo sapiens, UniProt O14965); assay: Inhibition of Aurora A
T1 sequence (O14965 whole entry): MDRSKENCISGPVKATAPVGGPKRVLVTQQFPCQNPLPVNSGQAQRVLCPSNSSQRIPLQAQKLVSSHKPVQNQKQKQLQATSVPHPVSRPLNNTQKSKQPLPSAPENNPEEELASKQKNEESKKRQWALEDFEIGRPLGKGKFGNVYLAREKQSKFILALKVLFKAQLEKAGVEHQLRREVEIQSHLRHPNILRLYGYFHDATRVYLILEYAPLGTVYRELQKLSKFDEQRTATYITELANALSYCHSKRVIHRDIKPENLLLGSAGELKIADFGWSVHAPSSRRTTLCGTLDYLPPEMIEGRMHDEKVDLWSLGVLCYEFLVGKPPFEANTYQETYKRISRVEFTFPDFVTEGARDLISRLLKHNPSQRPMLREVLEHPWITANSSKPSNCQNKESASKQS

[18] = target: RAC-alpha serine/threonine-protein kinase (Homo sapiens, UniProt P31749); assay: Inhibition of AKT1
A2780 [19] = assay: Inhibition of DNA synthesis in human A2780 cells assessed as decrease in […] incorporation at 1 uM after 24 hrs by flow cytometry; format: functional; design: scale not given: the % may be the effect or the level left; method in brief: as §2
[20] = target: Serine/threonine-protein kinase Nek6 (Homo sapiens, UniProt Q9HC98); assay: Inhibition of NEK6
A2780 [21] = assay: Effect on cell cycle progression in human A2780 cells assessed as decrease in accumulation at S phase at 1 uM after 24 hrs by flow cytometry; format: functional; design: scale not given: the % may be the effect or the level left; method in brief: as §2
[22] = target: Mitogen-activated protein kinase 1 (Homo sapiens, UniProt P28482); assay: Inhibition of ERK2
[23] = target: Mast/stem cell growth factor receptor Kit (Homo sapiens, UniProt P10721); assay: Inhibition of C-KIT
[24] = target: Serine/threonine-protein kinase Chk1 (Homo sapiens, UniProt O14757); assay: Inhibition of CHK1
[25] = target: 3-phosphoinositide-dependent protein kinase 1 (Homo sapiens, UniProt O15530); assay: Inhibition of PDK1
[26] = target: Insulin-like growth factor 1 receptor (Homo sapiens, UniProt P08069); assay: Inhibition of IGF1R
[27] = target: Proto-oncogene tyrosine-protein kinase receptor Ret (Homo sapiens, UniProt P07949); assay: Inhibition of RET
[28] = target: Vascular endothelial growth factor receptor 3 (Homo sapiens, UniProt P35916); assay: Inhibition of VEGFR3
[29] = target: Glycogen synthase kinase-3 beta (Homo sapiens, UniProt P49841); assay: Inhibition of GSK3-beta
[30] = target: cAMP-dependent protein kinase catalytic subunit alpha (Homo sapiens, UniProt P17612); assay: Inhibition of PKAalpha
[31] = Inhibition of CK2
[32] = target: STE20-like serine/threonine-protein kinase (Homo sapiens, UniProt Q9H2G2); assay: Inhibition of STLK2
A2780 [33] = assay: Effect on cell cycle progression in human A2780 cells assessed as decrease in accumulation at G2/M phase at 1 uM after 24 hrs by flow cytometry; format: functional; design: scale not given: the % may be the effect or the level left; method in brief: as §2
[34] = Inhibition of NIM
Aurora kinase B = Aurora kinase B (Homo sapiens, UniProt Q96GD4); assay: Inhibition of Aurora B
[35] = Solubility at pH 7; format: physicochemical; settings: buffer
A2780 [36] = assay: Antitumor activity against human A2780 cells xenografted in nude mouse assessed as tumor growth inhibition at 20 mg/kg, po BID for 10 consecutive days; format: functional; design: scale not given: the % may be the effect or the level left; method in brief: as §1
[37] = target: Tyrosine-protein kinase ZAP-70 (Homo sapiens, UniProt P43403); assay: Inhibition of ZAP-70
A2780 [38] = assay: Antiproliferative activity against human A2780 cells after 72 hrs by cell Titer_Glo assay; format: functional, cell-based; settings: A2780, 72 h
Method in brief: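 A2780 cells were seeded at 10000–30000 cells/cm² in medium with 10% FCS. After 24 h they were treated with serial dilutions of compound, in two replicates. Cell amount was read by Cell Titer Glo 72 h after treatment. IC50 came from sigmoidal fitting.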

A2780 [39] = assay: Antitumor activity against human A2780 cells xenografted in nude mouse assessed as tumor growth inhibition at 40 mg/kg, po BID for 10 consecutive days; format: functional; design: scale not given: the % may be the effect or the level left; method in brief: as §1

Insulin receptor, sequence (P06213 28-758 limits assumed): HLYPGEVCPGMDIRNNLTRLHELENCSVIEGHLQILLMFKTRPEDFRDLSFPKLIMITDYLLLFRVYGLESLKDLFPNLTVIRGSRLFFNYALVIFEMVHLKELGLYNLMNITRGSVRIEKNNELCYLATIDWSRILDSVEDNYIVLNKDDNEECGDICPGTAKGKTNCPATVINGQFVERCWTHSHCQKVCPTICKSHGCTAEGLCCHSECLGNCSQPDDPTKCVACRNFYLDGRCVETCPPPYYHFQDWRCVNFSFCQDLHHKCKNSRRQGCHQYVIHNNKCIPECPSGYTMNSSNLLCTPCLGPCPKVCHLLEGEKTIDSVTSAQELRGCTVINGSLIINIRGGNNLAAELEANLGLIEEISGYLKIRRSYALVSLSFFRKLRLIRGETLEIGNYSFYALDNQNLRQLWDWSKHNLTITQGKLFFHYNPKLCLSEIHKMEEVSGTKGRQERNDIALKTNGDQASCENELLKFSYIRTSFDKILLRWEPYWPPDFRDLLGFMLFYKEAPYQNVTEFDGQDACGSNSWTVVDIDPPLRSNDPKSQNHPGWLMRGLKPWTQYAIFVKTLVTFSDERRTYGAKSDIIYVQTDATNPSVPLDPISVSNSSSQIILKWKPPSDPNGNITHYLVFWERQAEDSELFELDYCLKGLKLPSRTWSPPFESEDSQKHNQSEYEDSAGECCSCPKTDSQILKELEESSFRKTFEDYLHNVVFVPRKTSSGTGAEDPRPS
Insulin receptor, sequence (P06213 763-1382 limits assumed): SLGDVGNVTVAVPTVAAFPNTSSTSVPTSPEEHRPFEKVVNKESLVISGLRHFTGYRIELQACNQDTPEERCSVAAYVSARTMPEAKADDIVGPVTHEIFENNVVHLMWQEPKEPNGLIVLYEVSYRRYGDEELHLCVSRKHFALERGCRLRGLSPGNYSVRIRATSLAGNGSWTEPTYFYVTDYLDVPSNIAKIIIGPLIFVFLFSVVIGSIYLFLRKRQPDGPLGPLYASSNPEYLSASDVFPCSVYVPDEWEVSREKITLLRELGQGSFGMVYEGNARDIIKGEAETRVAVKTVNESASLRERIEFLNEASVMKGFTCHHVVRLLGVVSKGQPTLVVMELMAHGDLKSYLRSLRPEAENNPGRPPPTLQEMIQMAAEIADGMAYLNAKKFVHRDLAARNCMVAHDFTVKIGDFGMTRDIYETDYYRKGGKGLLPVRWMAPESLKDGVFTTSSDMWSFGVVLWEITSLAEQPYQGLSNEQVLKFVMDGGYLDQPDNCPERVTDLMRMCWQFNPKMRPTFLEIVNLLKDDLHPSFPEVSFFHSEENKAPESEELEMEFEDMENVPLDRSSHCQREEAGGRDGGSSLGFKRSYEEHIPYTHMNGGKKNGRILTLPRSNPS
Fibroblast growth factor receptor 1, sequence (P11362 whole entry): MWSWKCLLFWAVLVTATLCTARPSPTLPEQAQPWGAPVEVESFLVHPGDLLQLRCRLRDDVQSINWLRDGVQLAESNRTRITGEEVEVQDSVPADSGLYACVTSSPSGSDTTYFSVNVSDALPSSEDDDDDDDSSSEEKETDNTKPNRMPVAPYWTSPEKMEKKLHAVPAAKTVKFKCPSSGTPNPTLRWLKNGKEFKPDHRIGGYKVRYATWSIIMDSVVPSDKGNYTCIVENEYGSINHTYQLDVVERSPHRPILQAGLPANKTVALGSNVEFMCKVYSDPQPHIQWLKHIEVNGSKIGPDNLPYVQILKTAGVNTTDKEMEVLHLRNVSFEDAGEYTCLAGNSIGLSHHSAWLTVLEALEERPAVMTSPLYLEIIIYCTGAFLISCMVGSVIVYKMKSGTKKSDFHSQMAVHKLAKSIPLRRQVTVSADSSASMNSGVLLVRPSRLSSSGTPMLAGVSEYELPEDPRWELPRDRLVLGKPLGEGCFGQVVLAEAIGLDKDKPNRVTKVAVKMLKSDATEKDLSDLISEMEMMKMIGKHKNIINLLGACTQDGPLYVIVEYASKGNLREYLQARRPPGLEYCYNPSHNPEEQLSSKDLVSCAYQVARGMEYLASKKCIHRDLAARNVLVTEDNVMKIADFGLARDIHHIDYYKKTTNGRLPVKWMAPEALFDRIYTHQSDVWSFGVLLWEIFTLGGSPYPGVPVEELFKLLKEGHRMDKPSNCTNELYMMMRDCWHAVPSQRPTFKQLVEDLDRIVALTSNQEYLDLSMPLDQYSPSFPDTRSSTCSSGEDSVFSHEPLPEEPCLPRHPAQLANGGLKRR
Cell division cycle 7-related protein kinase, sequence (O00311 whole entry): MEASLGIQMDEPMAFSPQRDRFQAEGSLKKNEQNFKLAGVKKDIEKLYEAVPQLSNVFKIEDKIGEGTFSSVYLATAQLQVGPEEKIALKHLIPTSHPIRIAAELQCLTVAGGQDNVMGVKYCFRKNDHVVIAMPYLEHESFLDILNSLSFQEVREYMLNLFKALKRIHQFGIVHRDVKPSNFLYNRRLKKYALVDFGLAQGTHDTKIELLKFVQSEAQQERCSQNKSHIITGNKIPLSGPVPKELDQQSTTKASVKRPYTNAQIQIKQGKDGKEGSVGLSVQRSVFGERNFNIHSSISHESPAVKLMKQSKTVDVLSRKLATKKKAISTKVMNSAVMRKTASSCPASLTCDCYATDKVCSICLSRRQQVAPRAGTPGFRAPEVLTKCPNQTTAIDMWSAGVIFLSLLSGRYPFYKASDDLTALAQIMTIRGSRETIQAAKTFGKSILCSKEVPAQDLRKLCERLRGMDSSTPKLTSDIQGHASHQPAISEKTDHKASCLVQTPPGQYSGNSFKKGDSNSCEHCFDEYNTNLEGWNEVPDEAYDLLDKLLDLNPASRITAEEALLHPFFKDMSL
Vascular endothelial growth factor receptor 2, sequence (P35968 whole entry): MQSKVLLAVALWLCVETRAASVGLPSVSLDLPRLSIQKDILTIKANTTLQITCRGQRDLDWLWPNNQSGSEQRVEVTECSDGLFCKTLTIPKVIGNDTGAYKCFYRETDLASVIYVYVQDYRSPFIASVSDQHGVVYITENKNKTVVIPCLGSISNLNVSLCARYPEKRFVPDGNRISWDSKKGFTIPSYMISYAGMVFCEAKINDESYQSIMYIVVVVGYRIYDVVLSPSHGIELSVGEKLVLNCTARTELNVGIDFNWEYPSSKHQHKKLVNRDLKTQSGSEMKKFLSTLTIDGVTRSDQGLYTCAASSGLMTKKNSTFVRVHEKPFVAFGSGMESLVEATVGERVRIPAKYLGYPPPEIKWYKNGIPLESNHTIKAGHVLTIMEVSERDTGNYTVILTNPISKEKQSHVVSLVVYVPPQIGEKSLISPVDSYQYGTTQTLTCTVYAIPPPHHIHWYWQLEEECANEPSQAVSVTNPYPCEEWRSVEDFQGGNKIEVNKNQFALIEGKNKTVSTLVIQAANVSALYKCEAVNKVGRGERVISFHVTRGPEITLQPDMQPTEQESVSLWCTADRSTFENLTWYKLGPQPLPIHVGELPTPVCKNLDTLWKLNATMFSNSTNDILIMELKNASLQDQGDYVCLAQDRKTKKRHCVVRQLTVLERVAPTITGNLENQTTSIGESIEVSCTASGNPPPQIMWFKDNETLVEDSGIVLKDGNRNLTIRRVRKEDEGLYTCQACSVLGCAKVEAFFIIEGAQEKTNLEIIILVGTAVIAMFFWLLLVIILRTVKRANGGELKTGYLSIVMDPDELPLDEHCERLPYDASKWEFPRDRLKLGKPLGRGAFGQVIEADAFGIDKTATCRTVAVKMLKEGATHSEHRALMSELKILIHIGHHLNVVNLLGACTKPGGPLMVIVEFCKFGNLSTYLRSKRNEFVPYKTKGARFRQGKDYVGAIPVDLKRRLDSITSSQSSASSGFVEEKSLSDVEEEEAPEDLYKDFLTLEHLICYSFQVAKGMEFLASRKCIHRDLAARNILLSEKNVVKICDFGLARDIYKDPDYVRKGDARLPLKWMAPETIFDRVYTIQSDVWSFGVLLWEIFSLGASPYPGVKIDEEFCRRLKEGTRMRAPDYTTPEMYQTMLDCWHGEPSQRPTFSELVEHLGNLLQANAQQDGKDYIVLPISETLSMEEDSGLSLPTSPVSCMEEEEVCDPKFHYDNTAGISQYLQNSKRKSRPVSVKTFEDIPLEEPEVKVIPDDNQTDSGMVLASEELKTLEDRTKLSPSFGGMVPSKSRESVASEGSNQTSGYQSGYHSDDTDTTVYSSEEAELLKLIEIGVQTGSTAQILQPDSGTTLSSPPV
Glycogen synthase kinase-3 beta, sequence (P49841 whole entry): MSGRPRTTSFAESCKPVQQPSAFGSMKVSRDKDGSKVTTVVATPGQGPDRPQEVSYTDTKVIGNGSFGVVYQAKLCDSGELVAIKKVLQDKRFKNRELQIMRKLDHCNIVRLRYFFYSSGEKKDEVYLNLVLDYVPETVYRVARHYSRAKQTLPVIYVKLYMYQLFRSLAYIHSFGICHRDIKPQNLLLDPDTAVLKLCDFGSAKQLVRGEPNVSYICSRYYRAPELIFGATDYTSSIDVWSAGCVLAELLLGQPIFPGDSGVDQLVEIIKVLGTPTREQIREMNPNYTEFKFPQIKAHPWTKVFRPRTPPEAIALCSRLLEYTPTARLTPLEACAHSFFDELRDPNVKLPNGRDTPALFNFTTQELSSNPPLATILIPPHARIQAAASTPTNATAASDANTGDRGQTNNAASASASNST
Serine/threonine-protein kinase Nek6, sequence (Q9HC98 whole entry): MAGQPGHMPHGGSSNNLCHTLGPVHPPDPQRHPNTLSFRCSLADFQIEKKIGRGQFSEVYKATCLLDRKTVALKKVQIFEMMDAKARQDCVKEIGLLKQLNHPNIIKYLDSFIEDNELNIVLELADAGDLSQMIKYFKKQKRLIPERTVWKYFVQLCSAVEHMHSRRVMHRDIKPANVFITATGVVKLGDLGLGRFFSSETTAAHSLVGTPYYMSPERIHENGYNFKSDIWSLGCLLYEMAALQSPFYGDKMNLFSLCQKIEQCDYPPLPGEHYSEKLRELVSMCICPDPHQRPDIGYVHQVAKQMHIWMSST

With `CNC(=O)c1nn(C)c2c1C(C)(C)Cc1cnc(Nc3ccc(N4CCN(C)CC4)cc3)nc1-2` [MILCICLIB] as the compound, how does the IC50 [1] read?
Its IC50 is over 10 µM.

What about the IC50 [2] of the same compound?
Its IC50 is 2.87 µM.

And the IC50 (Insulin receptor)?
The IC50 was over 10 µM.

And the IC50 [3]?
Its IC50 is over 10 µM.

And the Activity (A2780 [4])?
Its Activity is 76%.

And the IC50 [5]?
Its IC50 is over 10 µM.

What about the IC50 [6] of the same compound?
The IC50 was over 10 µM.

And the IC50 [7]?
Its IC50 is over 10 µM.

What about the IC50 [8] of the same compound?
The IC50 was 0.579 µM.

What about the IC50 [9] of the same compound?
The IC50 was 1.21 µM.

What about the Activity (A2780 [10]) of the same compound?
The Activity was 49%.

And the IC50 [11]?
Its IC50 is 0.398 µM.

What about the IC50 [12] of the same compound?
The IC50 was over 10 µM.

And the IC50 [13]?
Its IC50 is over 10 µM.

What about the IC50 [14] of the same compound?
Its IC50 is over 10 µM.

And the IC50 [15]?
Its IC50 is over 10 µM.

And the IC50 [16]?
The IC50 was over 10 µM.

And the IC50 [17]?
Its IC50 is over 10 µM.

What about the IC50 (Aurora kinase A) of the same compound?
Its IC50 is 1.05 µM.

What about the IC50 [18] of the same compound?
Its IC50 is over 10 µM.

What about the Activity (A2780 [19]) of the same compound?
The Activity was 75%.

What about the IC50 [20] of the same compound?
Its IC50 is 1.06 µM.

And the Activity (A2780 [21])?
Its Activity is 68%.

What about the IC50 [22] of the same compound?
The IC50 was over 10 µM.

And the IC50 [23]?
Its IC50 is 0.668 µM.

And the IC50 [24]?
Its IC50 is over 10 µM.

And the IC50 [25]?
Its IC50 is over 10 µM.

And the IC50 [26]?
Its IC50 is over 10 µM.

And the IC50 [27]?
Its IC50 is 1.93 µM.

And the IC50 [28]?
Its IC50 is 0.92 µM.

And the IC50 [29]?
The IC50 was over 10 µM.

What about the IC50 [30] of the same compound?
Its IC50 is over 10 µM.

And the IC50 [31]?
The IC50 was over 10 µM.

What about the IC50 [32] of the same compound?
The IC50 was over 10 µM.

What about the Activity (A2780 [33]) of the same compound?
Its Activity is 40%.

And the IC50 [34]?
Its IC50 is 1.17 µM.

What about the IC50 (Aurora kinase B) of the same compound?
The IC50 was 4.17 µM.

What about the solubility [35] of the same compound?
The solubility was 191 µM (≈ 88 µg/mL).

And the Activity (A2780 [36])?
The Activity was 53%.

And the IC50 [37]?
The IC50 was over 10 µM.

What about the IC50 (A2780 [38]) of the same compound?
Its IC50 is 0.2 µM.

And the Activity (A2780 [39])?
The Activity was 91%.
